# Only some compounds are listed: those with a hit (about 1.7% of all), similar ones and a draw of the others.
# EBNA-1 inhibitor – blocks EBNA-1 binding to DNA. hit rate 0.34% among 300,000. inhibition, % at 14.8 µM. EBNA-1 DNA binding, fluorescence polarization. AID 1950; in the data active means inhibition above about 28%
# NS3 helicase inh – inhibitors of Hepatitis C virus NS3 helicase. NS3 helicase DNA unwinding, Cy5 molecular beacon fluorescence. inhibition, % at 10.9 µM. hit rate 0.56% among 290,000. AID 1800;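 active means inhibition above the mean of all tested compounds plus 3 SD, set per campaign, cut at about 35% in these data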
#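 Material: hepatitis C virus NS3 helicase domain fragment enzyme; measured by: Cy5 fluorescence, 0 and 60 min reads; control set: DMSO and thioflavine S; incubation: 60 min unwinding reaction at 25 °C after ATP addition; read-out basis: % inhibition from 60/0 min fluorescence ratio, DMSO 0%, thioflavine S 100%; repeats: singlicate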
# ZTA DNA inh – blocks Epstein-Barr virus ZTA, an EBNA-1 counter-screen; P03206; ZTA-DNA binding, fluorescence polarization; inhibition, % at 11 µM; hit rate 0.15% among 320,000; AID 2234; in the data active means inhibition above about 33%
# Target sequence (P03206 whole entry, looked up): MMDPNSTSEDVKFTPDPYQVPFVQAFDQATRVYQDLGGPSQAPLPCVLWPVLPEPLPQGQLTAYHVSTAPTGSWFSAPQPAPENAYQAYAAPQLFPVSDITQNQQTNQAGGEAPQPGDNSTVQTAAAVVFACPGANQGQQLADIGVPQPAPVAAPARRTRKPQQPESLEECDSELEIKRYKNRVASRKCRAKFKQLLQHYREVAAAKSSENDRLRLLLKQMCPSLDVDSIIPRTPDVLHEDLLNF
# EBV gp42 block – blocks Epstein-Barr virus glycoprotein 42 binding | Q1HVG2 | Fluorescence polarization binding assay, mP read-out | inhibition, % (tested at 21.74 µM) | hit rate 0.42% among 220,000 | AID 1085; in the data active means inhibition above about 50%
# Target sequence (Q1HVG2 whole entry, looked up): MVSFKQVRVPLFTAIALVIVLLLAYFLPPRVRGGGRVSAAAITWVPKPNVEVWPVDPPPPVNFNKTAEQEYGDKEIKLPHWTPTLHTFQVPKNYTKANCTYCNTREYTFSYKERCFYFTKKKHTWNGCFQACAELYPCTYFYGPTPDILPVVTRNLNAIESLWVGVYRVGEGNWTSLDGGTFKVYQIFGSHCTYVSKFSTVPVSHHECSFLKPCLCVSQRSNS
# HCV core dimer – blocks dimerization of HCV core protein | inhibition, % at 5 µM | hit rate 0.33% among 300,000 | TR-FRET GST/Flag-core106 dimerization, 1536-well;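 active means inhibition above the mean of all tested compounds plus 3 SD, set per screening campaign, cut at about 45% in these data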
#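 Assay system: tagged HCV core106 pair (GST and Flag); medium: KF-containing HEPES buffer, pH 7.45, DTT, CHAPS, BSA; also added: Eu donor and XL665 acceptor anti-tag antibodies; dosing: 5 µM single dose; timing: compound-protein-antibody incubation 4 h at 22.5 °C; signal: TR-FRET 671 and 617 nm emission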
# MEX-5 binding – C. elegans MEX-5 TCR-2 RNA binding activity. Q9XUB2. AID 1832. MEX-5/FITC-TCR2 RNA binding, fluorescence polarization; active compounds read low. activity score (negative = inhibition of binding), % at 10 µM. hit rate 0.38% among 300,000;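 active means inhibition past about -25% in most replicates, and total fluorescence under double the plate's negative control median, limit read from the data; inconclusive means replicates evenly split on the limit, or fluorescence at least double controls; inactive means too little inhibition in most replicates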
# Numbers stand for hits; – = inactive; ? = inconclusive; · = no result shown.
SMILES,EBNA-1 inhibitor,NS3 helicase inh,ZTA DNA inh,EBV gp42 block,HCV core dimer,MEX-5 binding
CN1CC=C2C(C#N)=C(N)C(C#N)(C#N)C(c3ccncc3)C2C1 (centres undefined),–,–,–,·,–,-47
CN1C(=O)C(=Cc2cn(CC(=O)N3CCCCC3)c3ccccc23)C(=O)N(C)C1=O,–,–,–,·,–,-36
Cc1cccc(-n2c(O)c(/C=N/Nc3nc4c(c(=O)n(C)c(=O)n4C)n3C)c(=O)[nH]c2=S)c1,–,–,–,–,–,-47
CN1CCN(c2ccc([N+](=O)[O-])c3no[n+]([O-])c23)CC1,–,–,–,141,–,-60
O=C1C2C3CCC(O3)C2C(=O)N1CCO (centres undefined),–,–,–,–,–,–
Cn1cc(/C=C2\C(=O)NC(=O)N(c3ccccc3)C2=O)c2ccccc21,–,–,–,·,–,-82
O=C1NC(=O)C(=Cc2cn(CCOc3ccc4c(c3)OCO4)c3ccccc23)C(=O)N1,–,–,–,–,–,-55
Cc1cc(OC(C)C(=O)NCC(O)c2ccccc2)c2c3c(c(=O)oc2c1)CCC3 (centres undefined),–,–,–,·,–,–
O=C1NC(=O)C(Sc2ccccc2[N+](=O)[O-])C(=O)N1,–,–,–,·,–,–
O=C(Cn1cc(C=C2C(=O)NC(=O)NC2=O)c2ccccc21)NCC1CCCO1 (centres undefined),–,–,–,·,–,-36
CCn1nc(-c2ccccc2)nc2c(=O)n(C)c(=O)nc1-2,–,–,74,98,48,?
O=C(O)Cn1cc(C=C2C(=O)NC(=O)NC2=O)c2ccccc21,–,–,–,·,–,–
Cn1cccc1/C=C1\C(=O)NC(=O)N(Cc2ccco2)C1=O,·,–,·,–,·,–
Cc1cc(OCC(=O)N[C@H](C(=O)O)c2ccccc2)c2c3c(c(=O)oc2c1)CCC3,–,–,–,·,–,–
O=C1NC(=S)N(c2ccc(F)cc2)C(=O)/C1=C\c1ccoc1,·,–,·,–,·,·
O=C(/C=C/c1ccc(Br)cc1)NC(=S)N1C[C@H]2C[C@H](C1)c1cccc(=O)n1C2,–,–,–,·,–,–
CC(=O)c1ccc2c(c1)C1C(Cl)C(Sc3ccccc3[N+](=O)[O-])CC1C(c1ccccc1[N+](=O)[O-])N2 (centres undefined),–,–,–,–,54,–
CCCCCCn1c(O)c(C=Nc2ccccc2N2CCOCC2)c(=O)[nH]c1=S,–,–,–,–,–,-31
CCCCn1c(O)c(C(=O)/C=C/c2ccc3c(c2)OCO3)c(=O)[nH]c1=O,–,–,–,–,–,-36
O=C1NC(=S)N(c2ccc(F)cc2)C(=O)/C1=C/c1ccco1,78,–,–,·,77,-94
COc1ccc(C=O)cc1,·,·,–,·,·,·
CCCN1CCc2cccc3c2[C@H]1Cc1ccc(O)c(O)c1-3,–,·,–,·,–,-84
CC(=O)c1ccc2c(c1)C1C(Cl)C(Sc3ccccc3[N+](=O)[O-])CC1C(c1ccccc1)N2 (centres undefined),–,–,–,–,66,–
CCN(CC)c1ccc(N=Cc2c(O)n(CCc3ccc(OC)c(OC)c3)c(=O)[nH]c2=O)cc1,–,–,–,83,–,–
COC(=O)C1=C(c2ccc(OC)c(OC)c2)C[C@@H]2CC[C@H]1N2C(=O)N1CCCCC1,·,·,–,·,·,·
SMILES,EBNA-1 inhibitor,NS3 helicase inh,ZTA DNA inh,EBV gp42 block,HCV core dimer,MEX-5 binding
O=[N+]([O-])CCO,·,·,–,·,·,·
c1ccc(-c2[nH]c[n+](CC3CO3)c2-c2ccccc2)cc1 (centres undefined),–,–,40,–,–,·
CCOC(=O)[C@]1(C#N)[C@@H]2C=CC(C(C)=O)=CN2[C@@H](C(N)=O)[C@@H]1c1ccsc1,–,–,–,71,–,-53
CCCCn1c(O)c(/C=N/N2CCOCC2)c(=O)[nH]c1=S,–,–,–,–,–,–
C=CCN1C(=O)/C(=C\c2ccc(N3CCOCC3)o2)C(=O)NC1=S,–,–,–,–,–,–
CN1C(=O)C(=Cc2cn(CC(=O)N3CCCC3)c3ccccc23)C(=O)N(C)C1=O,–,–,–,·,–,?
c1ccc(OCC2CO2)cc1 (centres undefined),·,·,–,·,·,·
CN(C)CCSC1c2ccccc2CSc2ccccc21 (centres undefined),–,·,–,·,–,–
CCC(=NCc1ccco1)c1c(O)n(-c2ccccc2C)c(=O)[nH]c1=O,–,–,–,–,–,–
CNc1ccc2nc3ccccc3[n+](C)c2c1,45,–,83,·,–,-42
CCN1C(=O)/C(=C/c2ccc3c(c2)CCN3CCCCl)C(=O)NC1=S,–,–,–,–,84,–
O=C(/C=C/c1ccc2c(c1)OCO2)c1c(O)n(CCC2=CCCCC2)c(=O)[nH]c1=O,–,–,–,–,–,·
COc1ccc(P2(=O)Nc3ccccc3N2)cc1,–,–,–,–,–,-36
C=CCn1cc(C=C2C(=O)NC(=O)NC2=O)c2ccccc21,–,–,–,·,–,-37
O=c1c2ccccc2nc(/C=C/c2ccccn2)n1-c1ccccc1,118,–,151,·,–,–
COc1ccc(CCn2c(O)c(C=Nc3ccc(F)cc3)c(=O)[nH]c2=O)cc1OC,–,–,–,–,–,–
Cc1cc(/C=C2\C(=O)NC(=O)N(Cc3ccco3)C2=O)c(C)n1-c1ccc(O)cc1,–,–,–,–,47,–
COc1cc(OC)c(OC)cc1CN1CCN(C(=O)Cc2ccccc2)CC1,–,–,–,·,–,–
COc1ccc(/C=C2/C(=O)NC(=O)N(Cc3ccco3)C2=O)cc1,–,–,–,–,–,-81
COC(=O)C1=C(c2ccc(F)cc2F)C[C@@H]2CC[C@H]1N2C(=O)NCCOc1ccccc1Cl,·,·,–,·,·,·
O=C(O)Cn1cc(/C=C2\C(=O)NC(=O)N(c3ccc(Cl)cc3)C2=O)c2ccccc21,–,–,–,·,–,?
COc1ccc2c(c1O)-c1c(OC)c(OC)cc3c1[C@H](C2)N(C)CC3,–,·,–,·,–,·
COC(=O)C1=C(c2cccc(OC)c2OC)C[C@@H]2CC[C@H]1N2C(=O)NCc1ccc(C(F)(F)F)cc1,–,·,–,·,–,–
Oc1ccc(C[C@H]2NCCc3cc(O)c(O)cc32)cc1O,·,–,·,·,·,-81
COc1ccccc1-n1c(O)c(/C=C2\C=Nc3ccccc32)c(=O)[nH]c1=O,–,–,–,·,–,-35
CN1CCN(c2ccc(S(C)(=O)=O)cc2[N+](=O)[O-])CC1,–,–,–,–,–,–
CCN(CC)C(=O)Cn1cc(/C=C2\C(=O)NC(=O)N(c3ccccc3F)C2=O)c2ccccc21,–,–,–,·,–,-64
CCCN(CCC)C1Cc2cc(OC)c(OC)cc2C1,–,·,–,·,–,–
COC(=O)C(O)(c1ccc(N(C)C(=O)c2cccs2)cc1)C(F)(F)F (centres undefined),–,–,–,–,–,–
